In ChEMBL document CHEMBL5653631, “A Potent and Selective ULK1 Inhibitor Suppresses Autophagy and Sensitizes Cancer Cells to Nutrient Stress” (iScience, 2018):
One block for each molecule: values may come before it.

What was measured:
[1] = target: Tyrosine-protein kinase Blk (Homo sapiens) (UniProt P51451); assay: Inhibition of human recombinant BLK at 500 nM related to control ULK1
[2] = target: Ribosomal protein S6 kinase alpha-5 (Homo sapiens) (UniProt O75582); assay: Inhibition of human recombinant MSK1 at 500 nM related to control ULK1
[3] = target: Cyclin-dependent kinase-like 1 (Homo sapiens) (UniProt Q00532); assay: Inhibition of human recombinant CDKL1 at 500 nM related to control ULK1
[4] = target: Serine/threonine-protein kinase WNK3 (Homo sapiens) (UniProt Q9BYP7); assay: Inhibition of human recombinant Wnk3 at 500 nM in presence of ATP by radiometric assay relative to control
Homo sapiens = species: Homo sapiens; assay: Inhibition of human recombinant CK1d at 15 nM related to control ULK1
[5] = target: Interleukin-1 receptor-associated kinase 1 (Homo sapiens) (UniProt P51617); assay: Inhibition of human recombinant IRAK1 at 15 nM in presence of ATP by radiometric assay relative to control
[6] = target: Aurora kinase B (Homo sapiens) (UniProt Q96GD4); assay: Inhibition of human recombinant AurB at 15 nM related to control ULK1
[7] = target: T1, Mitogen-activated protein kinase 12 (Homo sapiens) (UniProt P53778); assay: Inhibition of human recombinant p38gamma at 15 nM related to control ULK1
T1 sequence (whole entry): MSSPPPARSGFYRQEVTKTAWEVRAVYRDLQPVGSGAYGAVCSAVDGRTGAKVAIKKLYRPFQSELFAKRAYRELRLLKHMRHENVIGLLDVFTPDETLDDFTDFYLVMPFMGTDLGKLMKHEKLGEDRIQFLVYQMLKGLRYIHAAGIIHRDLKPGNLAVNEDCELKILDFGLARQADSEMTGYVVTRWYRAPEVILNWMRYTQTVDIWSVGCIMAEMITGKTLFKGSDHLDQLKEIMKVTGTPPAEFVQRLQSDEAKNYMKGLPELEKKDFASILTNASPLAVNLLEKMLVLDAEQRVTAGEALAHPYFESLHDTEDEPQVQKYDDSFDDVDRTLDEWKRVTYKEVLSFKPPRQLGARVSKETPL

[8] = target: T2, Serine/threonine-protein kinase ULK3 (Homo sapiens) (UniProt Q6PHR2); assay: Inhibition of human recombinant ULK3 at 15 nM related to control ULK1
T2 sequence (whole entry): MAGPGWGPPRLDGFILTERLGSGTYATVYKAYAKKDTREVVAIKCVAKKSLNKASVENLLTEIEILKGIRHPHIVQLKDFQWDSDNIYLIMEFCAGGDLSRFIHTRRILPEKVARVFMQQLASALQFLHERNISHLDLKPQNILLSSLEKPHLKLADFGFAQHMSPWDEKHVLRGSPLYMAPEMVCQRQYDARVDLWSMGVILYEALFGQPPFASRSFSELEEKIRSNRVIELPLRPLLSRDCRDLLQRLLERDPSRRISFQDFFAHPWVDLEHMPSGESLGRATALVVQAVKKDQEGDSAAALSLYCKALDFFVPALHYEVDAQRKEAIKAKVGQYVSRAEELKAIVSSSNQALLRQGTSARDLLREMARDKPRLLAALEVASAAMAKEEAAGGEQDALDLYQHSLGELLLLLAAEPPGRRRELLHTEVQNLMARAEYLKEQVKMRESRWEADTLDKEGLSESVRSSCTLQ

[9] = target: T3, Mitogen-activated protein kinase kinase kinase 7 (Homo sapiens) (UniProt O43318); assay: Inhibition of human recombinant TAK1 at 40 nM in presence of ATP by radiometric assay relative to control
T3 sequence (whole entry): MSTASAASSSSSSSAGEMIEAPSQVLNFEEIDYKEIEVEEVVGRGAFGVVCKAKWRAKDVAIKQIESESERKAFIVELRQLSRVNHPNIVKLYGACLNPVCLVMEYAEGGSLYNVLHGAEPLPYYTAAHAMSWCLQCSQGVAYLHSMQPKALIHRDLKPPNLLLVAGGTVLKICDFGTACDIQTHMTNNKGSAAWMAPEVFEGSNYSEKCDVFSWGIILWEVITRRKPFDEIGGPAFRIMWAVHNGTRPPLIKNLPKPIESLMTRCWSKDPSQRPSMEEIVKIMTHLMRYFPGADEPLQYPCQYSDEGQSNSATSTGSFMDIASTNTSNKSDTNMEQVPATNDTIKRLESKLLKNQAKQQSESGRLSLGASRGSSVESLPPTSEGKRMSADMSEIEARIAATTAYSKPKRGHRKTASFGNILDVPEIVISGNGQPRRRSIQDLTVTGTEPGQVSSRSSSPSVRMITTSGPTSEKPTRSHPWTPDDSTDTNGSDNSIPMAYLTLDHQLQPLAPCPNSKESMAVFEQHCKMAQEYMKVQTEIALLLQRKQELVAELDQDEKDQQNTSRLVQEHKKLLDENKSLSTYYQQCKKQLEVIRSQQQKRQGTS

[10] = target: Protein-tyrosine kinase 6 (Homo sapiens) (UniProt Q13882); assay: Inhibition of human recombinant BRK at 40 nM in presence of ATP by radiometric assay relative to control
How it was run: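 Part of a radiometric in vitro activity panel of 327 recombinant human kinases. Each kinase was tested in duplicate at one inhibitor concentration. Activity remaining was expressed as a percentage of the vehicle control, and percent inhibition was taken as 100 minus that value.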

Tyrosine-protein kinase Blk (Homo sapiens), sequence (P51451 2-505 limits assumed): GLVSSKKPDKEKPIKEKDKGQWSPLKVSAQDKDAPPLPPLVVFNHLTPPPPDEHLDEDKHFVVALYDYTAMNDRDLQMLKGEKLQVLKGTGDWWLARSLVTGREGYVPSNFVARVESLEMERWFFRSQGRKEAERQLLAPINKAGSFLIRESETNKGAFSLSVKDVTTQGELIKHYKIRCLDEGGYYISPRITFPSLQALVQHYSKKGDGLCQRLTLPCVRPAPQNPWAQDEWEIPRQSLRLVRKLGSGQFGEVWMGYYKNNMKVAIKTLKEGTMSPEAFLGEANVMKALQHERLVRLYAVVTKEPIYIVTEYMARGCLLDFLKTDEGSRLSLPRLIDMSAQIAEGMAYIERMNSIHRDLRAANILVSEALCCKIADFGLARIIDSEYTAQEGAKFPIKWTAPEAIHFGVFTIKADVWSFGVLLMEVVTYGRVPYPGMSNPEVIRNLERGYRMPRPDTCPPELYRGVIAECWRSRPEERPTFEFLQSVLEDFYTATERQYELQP
Aurora kinase B (Homo sapiens), sequence (Q96GD4 whole entry): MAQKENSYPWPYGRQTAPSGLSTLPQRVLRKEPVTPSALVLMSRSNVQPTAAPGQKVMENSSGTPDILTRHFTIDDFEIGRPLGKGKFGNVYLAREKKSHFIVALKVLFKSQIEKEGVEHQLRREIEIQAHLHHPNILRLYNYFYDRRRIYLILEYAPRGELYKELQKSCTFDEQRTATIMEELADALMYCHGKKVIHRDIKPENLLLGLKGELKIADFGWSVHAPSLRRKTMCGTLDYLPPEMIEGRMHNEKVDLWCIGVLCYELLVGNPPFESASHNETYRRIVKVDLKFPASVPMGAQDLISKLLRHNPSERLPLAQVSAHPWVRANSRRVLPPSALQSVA
Serine/threonine-protein kinase WNK3 (Homo sapiens), sequence (Q9BYP7 whole entry): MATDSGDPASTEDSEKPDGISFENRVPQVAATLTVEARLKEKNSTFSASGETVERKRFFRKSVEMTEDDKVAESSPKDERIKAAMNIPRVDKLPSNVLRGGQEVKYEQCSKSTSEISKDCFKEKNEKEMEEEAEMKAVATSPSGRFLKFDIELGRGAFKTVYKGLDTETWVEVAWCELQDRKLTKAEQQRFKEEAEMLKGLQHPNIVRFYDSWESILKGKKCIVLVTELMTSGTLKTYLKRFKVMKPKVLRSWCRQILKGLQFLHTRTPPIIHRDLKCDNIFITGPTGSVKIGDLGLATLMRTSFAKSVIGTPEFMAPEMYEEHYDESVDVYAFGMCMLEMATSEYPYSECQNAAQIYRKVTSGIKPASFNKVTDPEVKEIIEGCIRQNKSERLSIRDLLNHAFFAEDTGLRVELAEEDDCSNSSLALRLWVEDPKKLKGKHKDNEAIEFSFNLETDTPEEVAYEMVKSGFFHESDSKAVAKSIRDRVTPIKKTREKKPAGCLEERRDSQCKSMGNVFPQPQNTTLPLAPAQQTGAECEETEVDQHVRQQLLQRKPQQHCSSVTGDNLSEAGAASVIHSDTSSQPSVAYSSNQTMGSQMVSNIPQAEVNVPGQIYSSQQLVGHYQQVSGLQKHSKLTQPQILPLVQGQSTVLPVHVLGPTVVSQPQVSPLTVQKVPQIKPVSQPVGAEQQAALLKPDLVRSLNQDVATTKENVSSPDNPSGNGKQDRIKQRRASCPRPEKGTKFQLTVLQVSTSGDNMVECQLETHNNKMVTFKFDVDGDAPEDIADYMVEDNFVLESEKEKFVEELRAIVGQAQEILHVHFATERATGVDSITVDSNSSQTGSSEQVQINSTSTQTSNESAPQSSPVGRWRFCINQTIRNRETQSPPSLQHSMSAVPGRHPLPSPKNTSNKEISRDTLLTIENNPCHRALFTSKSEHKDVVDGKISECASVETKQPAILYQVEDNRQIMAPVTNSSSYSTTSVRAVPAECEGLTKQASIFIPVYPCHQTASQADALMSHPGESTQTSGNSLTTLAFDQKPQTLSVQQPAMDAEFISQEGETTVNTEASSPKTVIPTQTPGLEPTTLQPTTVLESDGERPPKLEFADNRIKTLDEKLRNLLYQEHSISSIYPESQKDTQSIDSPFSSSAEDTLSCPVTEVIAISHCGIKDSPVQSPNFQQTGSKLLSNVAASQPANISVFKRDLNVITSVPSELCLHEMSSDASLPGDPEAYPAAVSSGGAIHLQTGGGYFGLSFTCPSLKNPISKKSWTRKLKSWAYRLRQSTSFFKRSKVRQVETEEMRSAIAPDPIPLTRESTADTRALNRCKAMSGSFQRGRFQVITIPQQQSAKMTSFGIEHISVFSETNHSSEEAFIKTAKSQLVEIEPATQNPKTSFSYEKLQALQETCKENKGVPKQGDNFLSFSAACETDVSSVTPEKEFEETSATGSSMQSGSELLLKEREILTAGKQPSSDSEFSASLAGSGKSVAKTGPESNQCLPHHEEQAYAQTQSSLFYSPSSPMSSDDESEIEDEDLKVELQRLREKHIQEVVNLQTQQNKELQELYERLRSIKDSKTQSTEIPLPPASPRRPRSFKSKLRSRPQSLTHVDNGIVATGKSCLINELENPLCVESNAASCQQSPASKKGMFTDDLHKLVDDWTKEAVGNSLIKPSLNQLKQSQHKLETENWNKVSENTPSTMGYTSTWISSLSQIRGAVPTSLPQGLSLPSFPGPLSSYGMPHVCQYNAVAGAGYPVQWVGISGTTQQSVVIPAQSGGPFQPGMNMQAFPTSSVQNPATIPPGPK
Interleukin-1 receptor-associated kinase 1 (Homo sapiens), sequence (P51617 whole entry, looked up): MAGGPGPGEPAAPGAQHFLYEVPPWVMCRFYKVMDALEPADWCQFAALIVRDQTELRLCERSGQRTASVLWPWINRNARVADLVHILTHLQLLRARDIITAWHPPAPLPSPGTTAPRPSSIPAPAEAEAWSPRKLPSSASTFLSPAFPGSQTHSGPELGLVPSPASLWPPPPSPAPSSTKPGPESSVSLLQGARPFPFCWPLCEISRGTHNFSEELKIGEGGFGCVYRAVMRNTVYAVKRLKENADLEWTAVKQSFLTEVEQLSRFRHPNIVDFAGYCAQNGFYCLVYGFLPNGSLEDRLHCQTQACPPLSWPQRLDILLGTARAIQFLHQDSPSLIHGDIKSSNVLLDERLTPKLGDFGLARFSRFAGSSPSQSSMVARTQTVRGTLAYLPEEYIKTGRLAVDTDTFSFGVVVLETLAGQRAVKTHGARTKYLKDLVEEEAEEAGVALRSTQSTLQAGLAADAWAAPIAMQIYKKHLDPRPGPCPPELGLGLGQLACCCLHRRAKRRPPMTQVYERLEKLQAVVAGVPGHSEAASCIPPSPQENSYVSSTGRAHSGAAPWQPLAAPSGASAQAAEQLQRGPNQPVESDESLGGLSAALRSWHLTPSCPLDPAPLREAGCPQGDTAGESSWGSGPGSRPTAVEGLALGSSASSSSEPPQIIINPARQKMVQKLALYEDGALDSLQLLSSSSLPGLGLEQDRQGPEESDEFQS
Cyclin-dependent kinase-like 1 (Homo sapiens), sequence (Q00532 whole entry): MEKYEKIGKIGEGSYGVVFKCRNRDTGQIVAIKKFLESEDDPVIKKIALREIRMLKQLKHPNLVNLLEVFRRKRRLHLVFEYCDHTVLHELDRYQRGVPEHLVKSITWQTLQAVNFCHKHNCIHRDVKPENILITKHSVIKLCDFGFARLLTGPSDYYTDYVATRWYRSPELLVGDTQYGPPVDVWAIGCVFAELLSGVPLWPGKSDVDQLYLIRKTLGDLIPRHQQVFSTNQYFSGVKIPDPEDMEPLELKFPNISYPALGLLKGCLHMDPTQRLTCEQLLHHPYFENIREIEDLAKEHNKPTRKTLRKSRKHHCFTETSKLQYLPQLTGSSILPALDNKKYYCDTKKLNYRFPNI
Ribosomal protein S6 kinase alpha-5 (Homo sapiens), sequence (O75582 whole entry, looked up): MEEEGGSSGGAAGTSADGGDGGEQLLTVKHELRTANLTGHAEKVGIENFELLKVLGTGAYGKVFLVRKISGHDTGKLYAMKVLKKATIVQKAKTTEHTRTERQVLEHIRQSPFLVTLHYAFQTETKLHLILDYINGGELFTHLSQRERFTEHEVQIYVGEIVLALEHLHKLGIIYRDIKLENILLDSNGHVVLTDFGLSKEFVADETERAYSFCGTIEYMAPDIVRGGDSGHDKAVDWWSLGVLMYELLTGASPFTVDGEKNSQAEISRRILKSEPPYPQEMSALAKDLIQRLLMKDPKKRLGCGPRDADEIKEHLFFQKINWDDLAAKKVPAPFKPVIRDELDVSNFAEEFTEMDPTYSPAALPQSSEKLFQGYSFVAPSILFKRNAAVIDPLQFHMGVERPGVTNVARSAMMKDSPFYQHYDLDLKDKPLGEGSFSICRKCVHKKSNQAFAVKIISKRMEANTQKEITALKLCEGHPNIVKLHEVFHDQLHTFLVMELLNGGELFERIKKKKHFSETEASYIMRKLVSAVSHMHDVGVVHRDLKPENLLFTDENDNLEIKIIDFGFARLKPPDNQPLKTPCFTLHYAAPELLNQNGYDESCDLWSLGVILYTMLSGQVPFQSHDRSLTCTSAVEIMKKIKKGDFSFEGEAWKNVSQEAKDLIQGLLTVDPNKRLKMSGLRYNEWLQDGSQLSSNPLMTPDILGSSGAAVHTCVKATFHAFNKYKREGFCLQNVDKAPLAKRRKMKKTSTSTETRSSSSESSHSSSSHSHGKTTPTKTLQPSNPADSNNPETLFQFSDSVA
Protein-tyrosine kinase 6 (Homo sapiens), sequence (Q13882 whole entry, looked up): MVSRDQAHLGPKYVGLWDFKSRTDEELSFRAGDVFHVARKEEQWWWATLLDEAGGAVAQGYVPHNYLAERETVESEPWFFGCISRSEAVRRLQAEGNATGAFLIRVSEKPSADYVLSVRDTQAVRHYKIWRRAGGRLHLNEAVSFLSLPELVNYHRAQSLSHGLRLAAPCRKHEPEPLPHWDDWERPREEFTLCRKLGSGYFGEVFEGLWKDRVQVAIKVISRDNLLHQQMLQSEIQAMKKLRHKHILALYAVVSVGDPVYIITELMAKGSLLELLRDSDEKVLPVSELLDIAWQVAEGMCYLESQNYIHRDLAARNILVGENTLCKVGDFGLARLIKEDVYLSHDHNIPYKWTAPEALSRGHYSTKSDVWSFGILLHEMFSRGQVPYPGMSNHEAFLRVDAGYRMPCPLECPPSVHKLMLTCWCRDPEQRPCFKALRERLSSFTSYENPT

fold change (FC) [1]: 0.39
fold change (FC) [2]: 0.15
fold change (FC) [3]: 0
inhibition [4]: 6%
SMILES: CNC(=O)c1ccccc1Oc1nc(Nc2cc(OC)c(OC)c(OC)c2)ncc1Br

fold change (FC) (Homo sapiens): 0.03
inhibition [5]: 36%
fold change (FC) [6]: 0.2
fold change (FC) [7]: 0.06
fold change (FC) [8]: 0.45
SMILES: CC(C)[C@H](NC(=O)c1cc(-c2cnn3cc(-c4ccc(OCCN5CCCCC5)cc4)cnc23)cs1)C(F)(F)F

inhibition [9]: 0%
inhibition [10]: 0%
SMILES: O=C(N[C@@H](C1CC1)C(F)(F)F)c1cc(-c2cnn3cc(-c4ccc(F)cc4)cnc23)cs1
